Experimental data: ChEMBL document CHEMBL4354800, “Amphiphilic nebramine-based hybrids Rescue legacy antibiotics from intrinsic resistance in multidrug-resistant Gram-negative bacilli” (Eur J Med Chem, 2019)

Columns and labels:
Type in all cases: functional
Pseudomonas aeruginosa [1] = assay: Synergistic antibacterial activity against MDR/XDR Pseudomonas aeruginosa isolate 101885 harboring GyrA T83I mutant assessed as fractional inhibitory concentration index in presence of ciprofloxacin incubated for 18 hrs by broth microdilution method
Outline: (§1)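 Checkerboard synergy assay. Antibiotic and adjuvant in twofold dilutions in Mueller-Hinton broth. Inoculum 5 × 10^5 CFU/mL from a 0.5 McFarland suspension, 18 h at 37 °C, MIC read by turbidity and confirmed at 590 nm. FIC = MIC in combination / MIC alone for each agent, FICI = sum. Interpreted as ≤0.5 synergy, 0.5–4 no interaction, >4 antagonism.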

Pseudomonas aeruginosa [2] = assay: Antimicrobial activity against MDR/XDR Pseudomonas aeruginosa isolate 100036 harboring GyrA Thr83Ile mutant incubated for 18 hrs by broth microdilution method; details: isolate 100036, 18 h
Outline: (§2)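 Broth microdilution per CLSI: overnight cultures set to 0.5 McFarland in saline, diluted 1:50 in Mueller-Hinton broth to a final 5 × 10^5 CFU/mL, added to 2-fold serial dilutions, incubated 18 h at 37 °C; MIC is the lowest concentration without visible turbidity, confirmed at 590 nm.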

Pseudomonas aeruginosa [3] = assay: Antimicrobial activity against MDR/XDR Pseudomonas aeruginosa isolate 101885 harboring GyrA Thr83Ile mutant incubated for 18 hrs by broth microdilution method; details: isolate 101885, 18 h; outline: as §2
Pseudomonas aeruginosa [4] = assay: Synergistic antibacterial activity against MDR/XDR Pseudomonas aeruginosa isolate PA262-101856 harboring GyrA T83I mutant assessed as fractional inhibitory concentration index in presence of ciprofloxacin incubated for 18 hrs by broth microdilution method; outline: as §1
Pseudomonas aeruginosa [5] = assay: Synergistic antibacterial activity against MDR/XDR Pseudomonas aeruginosa isolate 101885 harboring GyrA T83I mutant assessed as fractional inhibitory concentration index in presence of moxifloxacin incubated for 18 hrs by broth microdilution method; outline: as §1
Pseudomonas aeruginosa [6] = assay: Synergistic antibacterial activity against MDR/XDR Pseudomonas aeruginosa isolate PA259-96918 harboring GyrA T83I mutant assessed as fractional inhibitory concentration index in presence of moxifloxacin incubated for 18 hrs by broth microdilution method; outline: as §1
Pseudomonas aeruginosa [7] = assay: Synergistic antibacterial activity against MDR/XDR Pseudomonas aeruginosa isolate PA260-97103 harboring GyrA T83I mutant assessed as fractional inhibitory concentration index in presence of ciprofloxacin incubated for 18 hrs by broth microdilution method; outline: as §1
Pseudomonas aeruginosa [8] = assay: Synergistic antibacterial activity against MDR/XDR Pseudomonas aeruginosa isolate 91433 devoid of GyrA T83I mutant assessed as fractional inhibitory concentration index in presence of minocycline incubated for 18 hrs by broth microdilution method; outline: as §1
Pseudomonas aeruginosa [9] = assay: Synergistic antibacterial activity against MDR/XDR Pseudomonas aeruginosa isolate 101885 harboring T83I mutant assessed as fractional inhibitory concentration index in presence of minocycline incubated for 18 hrs by broth microdilution method; outline: as §1
Pseudomonas aeruginosa [10] = assay: Synergistic antibacterial activity against MDR/XDR Pseudomonas aeruginosa isolate 101243 devoid of GyrA T83I mutant assessed as fractional inhibitory concentration index in presence of minocycline incubated for 18 hrs by broth microdilution method; outline: as §1
Pseudomonas aeruginosa [11] = assay: Synergistic antibacterial activity against MDR/XDR Pseudomonas aeruginosa isolate 101243 devoid of GyrA T83I mutant assessed as fractional inhibitory concentration index in presence of rifampicin incubated for 18 hrs by broth microdilution method; outline: as §1
Pseudomonas aeruginosa [12] = assay: Synergistic antibacterial activity against MDR/XDR Pseudomonas aeruginosa isolate PA262-101856 harboring GyrA T83I mutant assessed as fractional inhibitory concentration index in presence of moxifloxacin incubated for 18 hrs by broth microdilution method; outline: as §1
Pseudomonas aeruginosa [13] = assay: Antimicrobial activity against MDR/XDR Pseudomonas aeruginosa isolate PA262-101856 harboring GyrA Thr83Ile mutant incubated for 18 hrs by broth microdilution method; details: isolate PA262-101856, 18 h; outline: as §2
Pseudomonas aeruginosa [14] = assay: Synergistic antibacterial activity against MDR/XDR Pseudomonas aeruginosa isolate 100036 harboring GyrA T83I mutant assessed as fractional inhibitory concentration index in presence of ciprofloxacin incubated for 18 hrs by broth microdilution method; outline: as §1
Pseudomonas aeruginosa [15] = assay: Antimicrobial activity against MDR/XDR Pseudomonas aeruginosa isolate PA260-97103 harboring GyrA Thr83Ile mutant incubated for 18 hrs by broth microdilution method; details: isolate PA260-97103, 18 h; outline: as §2
Pseudomonas aeruginosa [16] = assay: Synergistic antibacterial activity against MDR/XDR Pseudomonas aeruginosa isolate 91433 devoid of GyrA T83I mutant assessed as fractional inhibitory concentration index in presence of moxifloxacin incubated for 18 hrs by broth microdilution method; outline: as §1
Pseudomonas aeruginosa [17] = assay: Synergistic antibacterial activity against MDR/XDR Pseudomonas aeruginosa isolate PA260-97103 harboring GyrA T83I mutant assessed as fractional inhibitory concentration index in presence of rifampicin incubated for 18 hrs by broth microdilution method; outline: as §1
Pseudomonas aeruginosa [18] = assay: Synergistic antibacterial activity against MDR/XDR Pseudomonas aeruginosa isolate PA260-97103 harboring GyrA T83I mutant assessed as fractional inhibitory concentration index in presence of moxifloxacin incubated for 18 hrs by broth microdilution method; outline: as §1
Pseudomonas aeruginosa [19] = assay: Synergistic antibacterial activity against MDR/XDR Pseudomonas aeruginosa isolate PA262-101856 harboring GyrA T83I mutant assessed as fractional inhibitory concentration index in presence of minocycline incubated for 18 hrs by broth microdilution method; outline: as §1
Pseudomonas aeruginosa [20] = assay: Antimicrobial activity against MDR/XDR Pseudomonas aeruginosa isolate PA264-104354 harboring GyrA Thr83Ile mutant incubated for 18 hrs by broth microdilution method; details: isolate PA264-104354, 18 h; outline: as §2
Klebsiella pneumoniae [21] = assay: Synergistic antibacterial activity against Klebsiella pneumoniae 116381 assessed as fractional inhibitory concentration index in presence of rifampicin incubated for 18 hrs by broth dilution method
Outline: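 Checkerboard titration of the adjuvant against the antibiotic, run under the CLSI microdilution conditions (MHB, 5 × 10^5 CFU/mL, 18 h, 37 °C). Each agent's FIC is its MIC in combination divided by its MIC alone; FICI is the sum of the two FICs. FICI ≤0.5 was read as synergy, >0.5–4.0 as no interaction, and >4.0 as antagonism.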

Klebsiella pneumoniae [22] = assay: Antimicrobial activity against Klebsiella pneumoniae 116381 incubated for 18 hrs by broth dilution method; details: Klebsiella pneumoniae, 116381, 18 h
Outline: (§3)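 CLSI broth microdilution. Overnight cultures were adjusted to 0.5 McFarland in saline, diluted 1:50 in Mueller-Hinton broth, and inoculated at a final 5 × 10^5 CFU/mL. Compounds were tested as 2-fold serial dilutions and incubated 18 h at 37 °C. MIC was the lowest concentration with no visible turbidity, confirmed by absorbance at 590 nm.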

Enterobacter cloacae = assay: Antimicrobial activity against Enterobacter cloacae 117029 incubated for 18 hrs by broth dilution method; details: Enterobacter cloacae, 117029, 18 h; outline: as §3
Pseudomonas aeruginosa [23] = assay: Synergistic antibacterial activity against MDR/XDR Pseudomonas aeruginosa isolate PA264-104354 harboring T83I mutant assessed as fractional inhibitory concentration index in presence of rifampicin incubated for 18 hrs by broth microdilution method; outline: as §1
Pseudomonas aeruginosa [24] = assay: Potentiation of minocycline-induced antimicrobial activity against MDR/XDR Pseudomonas aeruginosa isolate PA262-101856 harboring GyrA Thr83Ile mutant assessed as minocycline MIC50 incubated for 18 hrs by broth microdilution method (reference value: 16 microg/ml); details: isolate PA262-101856, 18 h

Structure (SMILES) | fractional inhibitory concentration index (FICI) (Pseudomonas aeruginosa [1]) | MIC (Pseudomonas aeruginosa [2]) | MIC (Pseudomonas aeruginosa [3]) | fractional inhibitory concentration index (FICI) (Pseudomonas aeruginosa [4]) | fractional inhibitory concentration index (FICI) (Pseudomonas aeruginosa [5]) | fractional inhibitory concentration index (FICI) (Pseudomonas aeruginosa [6]) | fractional inhibitory concentration index (FICI) (Pseudomonas aeruginosa [7]) | fractional inhibitory concentration index (FICI) (Pseudomonas aeruginosa [8]) | fractional inhibitory concentration index (FICI) (Pseudomonas aeruginosa [9]) | fractional inhibitory concentration index (FICI) (Pseudomonas aeruginosa [10]) | fractional inhibitory concentration index (FICI) (Pseudomonas aeruginosa [11]) | fractional inhibitory concentration index (FICI) (Pseudomonas aeruginosa [12]) | MIC (Pseudomonas aeruginosa [13]) | fractional inhibitory concentration index (FICI) (Pseudomonas aeruginosa [14]) | MIC (Pseudomonas aeruginosa [15]) | fractional inhibitory concentration index (FICI) (Pseudomonas aeruginosa [16]) | fractional inhibitory concentration index (FICI) (Pseudomonas aeruginosa [17]) | fractional inhibitory concentration index (FICI) (Pseudomonas aeruginosa [18]) | fractional inhibitory concentration index (FICI) (Pseudomonas aeruginosa [19]) | MIC (Pseudomonas aeruginosa [20]) | also measured
Cl.Cl.Cl.Cl.Cl.Cl.NC[C@H]1O[C@H](O[C@H]2[C@H](OCCCCCCCCCCN3CCN(Cc4cccc5ccccc45)CC3)[C@@H](O)[C@H](N)C[C@@H]2N)[C@H](N)C[C@@H]1O | 0.13 | > 512 µg/mL | 512 µg/mL | 0.13 | 0.07 | 0.016 - 0.023 | 0.38 | 0.19 | 0.04 | 0.09 | 0.05 | 0.09 | 512 µg/mL | 0.125 - 0.133 | 32 µg/mL | 0.25 | 0.05 | 0.08 | 0.04 | – | –
Cl.Cl.Cl.Cl.Cl.NC[C@H]1O[C@H](O[C@H]2[C@H](OCCCCCCCCCCCCN3CCN(c4cc5c(cc4F)c(=O)c(C(=O)O)cn5C4CC4)CC3)[C@@H](O)[C@H](N)C[C@@H]2N)[C@H](N)C[C@@H]1O | – | – | – | – | – | – | – | – | – | – | – | – | – | – | – | – | – | – | – | 128 µg/mL | fractional inhibitory concentration index (FICI) (Klebsiella pneumoniae [21]): <=0.039; MIC (Klebsiella pneumoniae [22]): > 128 µg/mL; MIC (Enterobacter cloacae): 32 µg/mL; fractional inhibitory concentration index (FICI) (Pseudomonas aeruginosa [23]): 0.039
COc1c(N2C[C@@H]3CCCN(CCCCCCCCCCCCO[C@@H]4[C@@H](O)[C@H](N)C[C@H](N)[C@H]4O[C@H]4O[C@H](CN)[C@@H](O)C[C@H]4N)[C@@H]3C2)c(F)cc2c(=O)c(C(=O)O)cn(C3CC3)c12.Cl.Cl.Cl.Cl.Cl | >1 | 128 µg/mL | 128 µg/mL | 0.25 - 0.28 | 0.25 | 0.06 - 0.07 | 0.25 | 0.19 | 0.07 | 0.13 | 0.13 | 0.13 - 0.16 | > 256 µg/mL | 0.56 | 32 µg/mL | 0.31 | 0.06 | 0.13 | 0.03 - 0.05 | 256 µg/mL | fractional inhibitory concentration index (FICI) (Klebsiella pneumoniae [21]): 0.002 - 0.006; MIC (Klebsiella pneumoniae [22]): > 256 µg/mL; MIC50 (Pseudomonas aeruginosa [24]): 0.5 µg/mL; MIC (Enterobacter cloacae): 32 µg/mL; fractional inhibitory concentration index (FICI) (Pseudomonas aeruginosa [23]): 0.02
